Values joined by “and” are separate entries in the source; they are usually repeats but may differ in a detail not shown here. Equal entries are not always repeated.

Chain of urease (P07374 whole entry, looked up): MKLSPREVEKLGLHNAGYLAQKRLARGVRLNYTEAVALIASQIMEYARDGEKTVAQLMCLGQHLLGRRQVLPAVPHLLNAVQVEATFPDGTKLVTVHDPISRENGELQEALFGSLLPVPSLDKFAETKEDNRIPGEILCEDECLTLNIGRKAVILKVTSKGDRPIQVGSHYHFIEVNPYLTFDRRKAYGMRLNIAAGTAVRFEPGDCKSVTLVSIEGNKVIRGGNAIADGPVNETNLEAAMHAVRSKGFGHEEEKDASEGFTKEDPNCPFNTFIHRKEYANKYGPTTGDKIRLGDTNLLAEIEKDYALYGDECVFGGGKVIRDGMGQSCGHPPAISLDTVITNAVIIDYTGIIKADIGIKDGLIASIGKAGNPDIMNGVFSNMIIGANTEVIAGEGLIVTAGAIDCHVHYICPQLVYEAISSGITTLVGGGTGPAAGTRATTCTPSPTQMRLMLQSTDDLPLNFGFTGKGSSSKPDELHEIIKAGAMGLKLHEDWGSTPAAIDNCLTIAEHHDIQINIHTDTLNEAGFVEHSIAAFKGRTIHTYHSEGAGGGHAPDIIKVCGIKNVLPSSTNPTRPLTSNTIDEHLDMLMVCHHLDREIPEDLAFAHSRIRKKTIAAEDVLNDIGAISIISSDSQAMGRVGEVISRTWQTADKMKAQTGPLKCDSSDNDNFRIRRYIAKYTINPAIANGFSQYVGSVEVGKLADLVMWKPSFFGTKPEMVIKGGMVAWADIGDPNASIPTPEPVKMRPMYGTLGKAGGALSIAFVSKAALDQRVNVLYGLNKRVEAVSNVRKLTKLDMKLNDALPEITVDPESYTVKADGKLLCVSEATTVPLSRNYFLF

The assay concerns the target urease (Canavalia ensiformis, UniProt P07374). Kind of assay: Urease inhibition assay. The class given is biochemical. The settings on record: IC50 (µM) ± SEM, in-vitro urease inhibition. The method in brief:
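Test compound and enzyme preincubated in pH 6.8 phosphate buffer for 10 min at 37 °C. Phenol and alkali reagents then added. Absorbance read at 625 nm. Percent inhibition calculated as (control absorbance − sample absorbance)/control absorbance × 100. Run in triplicate, with a standard urease inhibitor as positive control. Values given ± SEM.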
Consider `CSc1ccc(C=NN=C(Cc2ccccc2)c2ccccc2)cc1` [Compound 7, 1-(1,2-diphenylethylidene)-2-(4-(methylthio)benzylidene)hydrazine], for which the concentration for half-maximal inhibition (IC50) was 45.9 µM and 48.3 µM.
For `Cc1ccc(C=NN=C(Cc2ccccc2)c2ccccc2)cc1` [Compound 8, 1-(1,2-diphenylethylidene)-2-(4-methylbenzylidene)hydrazine] the value was 47.9 µM and 45.9 µM; for `Oc1ccc(C=NN=C(Cc2ccccc2)c2ccccc2)cc1` [Compound 9, 1-(1,2-diphenylethylidene)-2-(4-hydroxybenzylidene)hydrazine], 48.3 µM and 47.9 µM; for `Clc1ccc(C=NN=C(Cc2ccccc2)c2ccccc2)c(Cl)c1` [Compound 3, 1-(2,4-dichlorobenzylidene)-2-(1,2-diphenylethylidene)hydrazine], 22.2 ± 0.42 µM.
For `O=[N+]([O-])c1ccc(C=NN=C(Cc2ccccc2)c2ccccc2)cc1` [Compound 4, 1-(1,2-diphenylethylidene)-2-(4-nitrobenzylidene)hydrazine] the value was 26.11 ± 0.22 µM; for `Clc1ccc(C=NN=C(Cc2ccccc2)c2ccccc2)cc1` [Compound 6, 1-(4-chlorobenzylidene)-2-(1,2-diphenylethylidene)hydrazine], 28.11 ± 0.22 µM; for `O=[N+]([O-])c1ccc(O)c(C=NN=C(Cc2ccccc2)c2ccccc2)c1` [Compound 5, 1-(1,2-diphenylethylidene)-2-(2-hydroxy-5-nitrobenzylidene)hydrazine], 34.3 ± 0.65 µM.

(Values after paper PMC10345485 (Saudi Pharmaceutical Journal : SPJ, 2023).)
